According to ChEMBL document CHEMBL1139810, “Novel anti-infection agents: small-molecule inhibitors of bacterial transcription factors” (Bioorg Med Chem Lett, 2007):

Legend:
[1] = tested on: Escherichia coli; test: Inhibition of Escherichia coli SoxS binding to DNA at 50 ug/mL
[2] = Inhibition of Escherichia coli SoxS binding to DNA
[3] = tested on: Staphylococcus aureus; test: Antimicrobial activity against antibiotic-susceptible Staphylococcus aureus RN450; assay type: functional
[4] = tested on: Escherichia coli; test: Antimicrobial activity against antibiotic-susceptible Escherichia coli ML308-225; assay type: functional
[5] = tested on: Escherichia coli; test: Reduction of colony formation in urinary tract infection mouse model assessed per gram of kidney at 10 mg/kg, ip; assay type: functional; details: route intraperitoneal
[6] = Inhibition of Escherichia coli MarA binding to DNA
Procedure, shortened: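 Binding of the 6-His-tagged Mar protein (20 nM) to biotinylated double-stranded target DNA (2 nM) was measured with test compound on streptavidin-coated wells. After washing, retained protein was read by luminescence, and inhibition appeared as signal loss. Selected compounds were also incubated with DNA and run on agarose gels to check whether they altered DNA structure.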

[7] = tested on: Escherichia coli; test: Inhibition of Escherichia coli Rob binding to DNA; assay type: functional, organism-based
[8] = molecular target: T1, HTH-type transcriptional regulator ExsA (Pseudomonas aeruginosa (strain ATCC 15692 / PAO1 / 1C / PRS 101 / LMG12228), UniProt P26993); test: Inhibition of Pseudomonas aeruginosa ExsA binding to DNA
T1 sequence (P26993 whole entry): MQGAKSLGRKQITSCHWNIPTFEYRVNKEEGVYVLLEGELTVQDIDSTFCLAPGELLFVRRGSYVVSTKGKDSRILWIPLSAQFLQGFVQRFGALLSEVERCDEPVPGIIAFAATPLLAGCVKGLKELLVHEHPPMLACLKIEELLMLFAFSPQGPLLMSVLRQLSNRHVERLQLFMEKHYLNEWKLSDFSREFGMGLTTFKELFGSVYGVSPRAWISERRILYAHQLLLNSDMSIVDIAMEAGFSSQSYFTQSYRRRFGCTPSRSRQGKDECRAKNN

[9] = Inhibition of Salmonella Typhimurium Rma binding to DNA; set-up: species or system Salmonella enterica subsp. enterica serovar Typhimurium
[10] = Inhibition of Proteus mirabilis PqrA binding to DNA
[11] = tested on: Escherichia coli; test: Inhibition of Escherichia coli SoxS binding to DNA at 25 ug/mL

SMILES	inhibition [1] [%]	further results
N#CCOn1c(-c2ccccc2)nc2ccc([N+](=O)[O-])cc21	12	
On1c(-c2ccccc2)nc2ccccc21	0	
O=C(O)CCOn1c(-c2ccccc2)nc2ccc([N+](=O)[O-])cc21	0	
COc1ccc(C(=O)Nc2ccc(-c3nc4ccc([N+](=O)[O-])cc4n3O)cc2)cc1		IC50 [2]: 2500 nM; MIC [3]: > 64 µg/mL; MIC [4]: > 64 µg/mL; CFU [5]: 1
COn1c(-c2ccccc2)nc2ccc([N+](=O)[O-])cc21	17	
O=[N+]([O-])c1ccc2nc(-c3ccccc3)n(O)c2c1	38	
CN(C)c1ccc(C(=O)Nc2ccc(-c3nc4ccc([N+](=O)[O-])cc4n3O)cc2)cc1		IC50 [2]: 820 nM; MIC [3]: > 64 µg/mL; MIC [4]: > 64 µg/mL; IC50 [6]: 1200 nM; IC50 [7]: 1300 nM; IC50 [8]: 1900 nM; IC50 [9]: 1800 nM; IC50 [10]: 1400 nM; CFU [5]: 0.5
O=[N+]([O-])c1ccc2nc(-c3ccc(Br)cc3)n(O)c2c1	26	
O=C(O)c1ccc2nc(-c3ccccc3)n(O)c2c1	12	
O=[N+]([O-])c1ccc2nc(-c3ccccc3)n(OCCO)c2c1	0	
On1c(-c2ccccc2)nc2ccc(F)cc21	26	
CC(=O)c1ccc2nc(-c3ccccc3)n(O)c2c1	37	
NC(=O)c1ccc2nc(-c3ccccc3)n(O)c2c1	14	
O=C(Nc1ccc(-c2nc3ccc([N+](=O)[O-])cc3n2O)cc1)c1ccccc1	100	inhibition [11]: 100%; IC50 [2]: 17000 nM; MIC [3]: > 64 µg/mL; MIC [4]: > 64 µg/mL
COc1ccc2nc(-c3ccccc3)n(O)c2c1	0	
O=[N+]([O-])c1ccc2nc(-c3ccc(Oc4ccccc4)cc3)n(O)c2c1	14	
CS(=O)(=O)c1ccc2nc(-c3ccccc3)n(O)c2c1	35	
Nc1ccc(-c2nc3ccc([N+](=O)[O-])cc3n2O)cc1	80	
O=C(O)COn1c(-c2ccccc2)nc2ccc([N+](=O)[O-])cc21	14	
On1c(-c2ccccc2)nc2ccc(C(F)(F)F)cc21	26	

SMILES	inhibition [1] [%]	further results
O=C(NCc1ccc(-c2nc3ccc([N+](=O)[O-])cc3n2O)cc1)c1ccccc1	44	
CN(C)c1ccc(-c2nc3ccc([N+](=O)[O-])cc3n2O)cc1	75	
CCOC(=O)COn1c(-c2ccccc2)nc2ccc([N+](=O)[O-])cc21	0	
COc1ccc(-c2nc3ccc([N+](=O)[O-])cc3n2O)cc1	12	
CC(=O)Nc1ccccc1-c1nc2ccc([N+](=O)[O-])cc2n1O	31	
O=C(Nc1ccc(-c2nc3ccc([N+](=O)[O-])cc3n2O)cc1)c1cccc(Cl)c1		IC50 [2]: 3400 nM; MIC [3]: > 64 µg/mL; MIC [4]: > 64 µg/mL
CN(C)c1ccc2nc(-c3ccccc3)n(O)c2c1	28	
N#Cc1ccc2nc(-c3ccccc3)n(O)c2c1	30	
CCCOn1c(-c2ccccc2)nc2ccc([N+](=O)[O-])cc21	0	
NCCOn1c(-c2ccccc2)nc2ccc([N+](=O)[O-])cc21	0	
Nc1cccc(-c2nc3ccc([N+](=O)[O-])cc3n2O)c1	60	
CC(=O)Nc1cccc(-c2nc3ccc([N+](=O)[O-])cc3n2O)c1	32	
Nc1ccccc1-c1nc2ccc([N+](=O)[O-])cc2n1O	2	
CC(C)(C)c1ccc2nc(-c3ccccc3)n(O)c2c1	0	
CC(=O)Nc1ccc(-c2nc3ccc([N+](=O)[O-])cc3n2O)cc1	100	inhibition [11]: 58%
O=C(Nc1ccc(-c2nc3ccc([N+](=O)[O-])cc3n2O)cc1)c1ccc(F)cc1		IC50 [2]: 2800 nM; MIC [3]: > 64 µg/mL; MIC [4]: > 64 µg/mL; IC50 [7]: 4700 nM; IC50 [8]: 4000 nM; IC50 [9]: 4900 nM
CN(C)c1cccc(-c2nc3ccc([N+](=O)[O-])cc3n2O)c1	30	
O=[N+]([O-])c1ccc2nc(-c3ccc(O)cc3)n(O)c2c1	35	
C/C(=N/O)c1ccc2nc(-c3ccccc3)n(O)c2c1	38	
Cc1ccc(C(=O)Nc2ccc(-c3nc4ccc([N+](=O)[O-])cc4n3O)cc2)cc1		IC50 [2]: 10000 nM; MIC [3]: > 64 µg/mL; MIC [4]: > 64 µg/mL
